Experiment [1] has as its system HeLa. Kind of experiment: Induction of mitophagy in human HeLa cells transfected with YFP-Parkin assessed as effect on mitochondrial fragmentation at 50 uM incubated for 24 hrs by Hoechst 33258 staining based immunofluorescence analysis. The experiment is classed as functional, cell-based. The gist of the method:
(§1)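 YFP-Parkin-transfected HeLa cells were left untreated or exposed to 50 μM compound alone for 24 h. Cells were PFA-fixed, Triton-permeabilised and immunostained for pSer65-Ub and TOM20 with Hoechst. Confocal imaging assessed mitochondrial fragmentation, YFP-Parkin localisation and ubiquitin phosphorylation.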

Experiment [2] deals with HeLa. The experiment is described as follows: Induction of mitophagy in human HeLa cells transfected with YFP-Parkin assessed as effect on Parkin localization at 50 uM incubated for 24 hrs by Hoechst 33258 staining based immunofluorescence analysis. Type of experiment: functional, cell-based. The essentials:
as §1

Experiment [3] addresses Serine/threonine-protein kinase PINK1, mitochondrial (Homo sapiens) (UniProt Q9BXM7). Kind of experiment: Activation of PINK1 in human HeLa cells transfected with Parkin assessed as increase in Parkin phosphorylation at serine 65 at 50 uM incubated for 1 hr by Western blot analysis. Type of experiment: cell-based. The gist of the method:
(§2)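 HeLa cells transfected with Parkin were exposed to 50 μM compound for 1 h, with 10 μM CCCP for 3 h as a control. Cells were then lysed and immunoblotted for pSer65 Parkin, total Parkin, OPA1 and GAPDH (loading control). Untreated transfected and untransfected cells were included. Blots are representative of three repeat experiments.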
(Immunoblotting shows a protein as a band on a membrane.)

Experiment [4] shares this target. Kind of experiment: Activation of PINK1 in human HeLa cells transfected with Parkin assessed as prevention of OPA1 cleavage at 50 uM incubated for 1 hr by Western blot analysis. The experiment is classed as cell-based. The essentials: as §2
Experiment [5] relates to HeLa. The experiment is described as follows: Induction of mitophagy in YFP-Parkin-transfected human HeLa cells assessed as effect on ubiquitin phosphorylation at 50 uM incubated for 24 hrs by Hoechst 33258 staining based immunofluorescence analysis. The experiment is classed as functional, cell-based. The gist of the method:
as §1

Experiment [6] deals with Serine/threonine-protein kinase PINK1, mitochondrial (Mus musculus) (UniProt Q99MQ3). The experiment is described as follows: Activation of mouse PINK1 in mouse astrocytes assessed ubiquitin serine 65 phosphorylation at 50 uM preincubated for 24 hrs followed by valinomycin treatment for 5 hrs by ELISA. The experiment is classed as cell-based. To be noted: Astrocyte, time 29.0 hrs. The gist of the method: (§3)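 Primary cortical astrocytes came from postnatal day 3 C57BL/6J pups and were used at 70–90% confluence (7–10 days in vitro). Lysates (HEPES/NP-40 lysis, pellet resuspended in RIPA) went to pS65-Ub ELISA. Signal was normalised per μg protein (BCA); mean ± SEM, n = 8.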
Chain of Serine/threonine-protein kinase PINK1, mitochondrial (Mus musculus) (Q99MQ3 whole entry): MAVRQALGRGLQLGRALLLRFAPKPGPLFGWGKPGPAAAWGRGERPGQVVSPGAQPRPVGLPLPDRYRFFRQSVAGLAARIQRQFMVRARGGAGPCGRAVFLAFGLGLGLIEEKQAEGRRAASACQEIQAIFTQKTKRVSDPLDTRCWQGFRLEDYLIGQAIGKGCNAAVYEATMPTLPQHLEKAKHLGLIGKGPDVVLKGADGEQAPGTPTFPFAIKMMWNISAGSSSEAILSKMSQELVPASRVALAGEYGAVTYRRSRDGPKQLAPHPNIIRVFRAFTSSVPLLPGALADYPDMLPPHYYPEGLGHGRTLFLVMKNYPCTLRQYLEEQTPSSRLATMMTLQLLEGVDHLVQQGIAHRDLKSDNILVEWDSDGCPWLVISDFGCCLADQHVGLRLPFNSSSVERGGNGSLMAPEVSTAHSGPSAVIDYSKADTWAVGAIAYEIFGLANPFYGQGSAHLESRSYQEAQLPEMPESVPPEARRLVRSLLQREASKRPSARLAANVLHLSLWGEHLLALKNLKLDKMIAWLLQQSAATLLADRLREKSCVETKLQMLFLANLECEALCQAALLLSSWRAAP
(ELISA stands for enzyme-linked immunosorbent assay.)

Experiment [7] has the same target. The experiment is described as follows: Activation of mouse PINK1 in mouse astrocytes assessed increase in ubiquitin serine 65 phosphorylation at 50 uM incubated for 24 hrs by ELISA analysis. The experiment is classed as cell-based. To be noted: Astrocyte, filed as activator. The essentials:
as §3

For experiment [8], the system named is HeLa. The experiment is described as follows: Inhibition of CCCP-induced ubiquitin phosphorylation at serine 65 residue in human HeLa cells transfected with YFP-Parkin at 50 uM preincubated for 24 hrs followed by CCCP stimulation and measured after 1 hr hr by Hoechst 33258 staining based immunofluorescence analysis. Type of experiment: cell-based. Conditions: time 25.0 hrs. The essentials:
(§4)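 YFP-Parkin HeLa cells were pretreated with 50 μM compound for 24 h, then given 10 μM CCCP or niclosamide for 1 h. Cells were fixed in chilled 4% PFA, permeabilised with 0.1% Triton, blocked in BSA, then immunostained overnight at 4 °C for pSer65-Ub and TOM20 with Hoechst. YFP-Parkin was imaged by confocal microscopy (40× oil). pUb mitochondrial localisation was quantified from images.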

The subject of experiment [9] is HeLa. Kind of experiment: Induction of mitophagy in human HeLa cells transfected with YFP-Parkin assessed as parkin localization in mitochondria at 50 uM preincubated for 24 hrs followed by CCCP stimulation and measured after 1 hr hr by Hoechst 33258 staining based immunofluorescence analysis. The experiment is classed as functional, cell-based. The essentials:
as §4

Experiment [10] concerns the target Serine/threonine-protein kinase PINK1, mitochondrial (Homo sapiens) (UniProt Q9BXM7). Kind of experiment: Activation of human PINK1 in human HeLa cells overexpressing Parkin assessed as phosphorylation of ubiquitin at serine 65 at 50 uM and measured after 24 hr by Western blot analysis. Type of experiment: cell-based. The gist of the method: (§5)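 Parkin-transfected HeLa cells received 50 μM compound for 24 h. They were then either lysed directly or given 10 μM CCCP for 3 h before lysis. Lysates were immunoblotted for Ser65-phosphorylated ubiquitin, OPA1 cleavage and GAPDH. Untreated transfected and untransfected cells served as references.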

The test system of experiment [11] is HeLa. The experiment is described as follows: Inhibition of ubiquitin phosphorylation in CCCP stimulated human HeLa cells overexpressing Parkin assessed as reduction in CCCP-induced ubiquitin phosphorylation at serine 65 at 50 uM preincubated for 24 hrs followed by CCCP stimulation for 3 hr by Western blot analysis. To be noted: time 27.0 hrs. The experiment is classed as cell-based. The essentials:
as §5

Experiment [12] concerns the target Serine/threonine-protein kinase PINK1, mitochondrial (Homo sapiens) (UniProt Q9BXM7). Kind of experiment: Activation of human PINK1 in human HeLa cells overexpressing Parkin assessed as phosphorylation of ubiquitin at serine 65 at 10 uM and measured after 3 hr by Western blot analysis. Type of experiment: cell-based. Conditions: filed as activator. The gist of the method: (§6)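 Parkin-transfected HeLa (DMEM, 10% FBS, 37 °C, 5% CO2) treated 3 h with 10 μM agent (CCCP control arm), with or without 24 h pre-treatment at 50 μM. Lysed in Tris pH 7.5 buffer with phosphatase/protease inhibitors, protein by Bradford, boiled in SDS buffer, immunoblotted for pUb Ser65, OPA1 (cleavage as depolarization read-out) and GAPDH loading control.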

Experiment [13] has as its system MEF. Kind of experiment: Induction of mitophagy in PINK1 knockout mouse immortalized MEF cells overexpressing HA-tagged Parkin assessed as increase in mitophagy at 20 uM incubated for 16 hrs by flow cytometry analysis. The experiment is classed as functional, cell-based. The essentials:
(§7)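 Immortalized MEFs from littermate PINK1 WT or KO mito-QC embryos (mCherry-GFP-FIS1 reporter), overexpressing HA-Parkin; 2.5 × 10^5 cells seeded day before, treated 16 h. Trypsinized, fixed in 3.7% formaldehyde/200 mM HEPES pH 7.0, ≥2 × 10^4 cells acquired by flow cytometry; live cells gated, percent mitophagy from GFP/mCherry ratio using untreated-cell gate; n = 3; two-way ANOVA with Sidak test.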
(In general: In flow cytometry, cells or beads pass a laser one at a time.)

The test system of experiment [14] is MEF. Kind of experiment: Induction of mitophagy in wild-type PINK1 harboring mouse immortalized MEF cells overexpressing HA-tagged Parkin assessed as increase in mitophagy at 20 uM incubated for 16 hrs by flow cytometry analysis. The experiment is classed as functional, cell-based. The essentials: as §7
The test system of experiment [15] is HeLa. The experiment is described as follows: Induction of mitochondrial membrane depolarization in human HeLa cells overexpressing Parkin assessed as OPA1 cleavage at 10 uM and measured after 3 hrs by Western blot analysis. Type of experiment: functional, cell-based. The essentials:
as §6

Experiment [16] has as its system MEF. The experiment is described as follows: Induction of mitophagy in PINK1 knockout mouse immortalized MEF cells overexpressing HA-tagged Parkin assessed as increase in mitophagy at 5 uM incubated for 16 hrs by flow cytometry analysis. The experiment is classed as functional, cell-based. The gist of the method:
(§8)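 Immortalised MEFs from PINK1 WT or KO mito-QC littermate embryos, overexpressing HA-Parkin, were treated for 16 h. Cells were trypsinised, fixed in 3.7% formaldehyde/200 mM HEPES pH 7.0 and analysed by flow cytometry (≥2 × 10^4 cells). Living cells were gated on scatter, and the untreated-condition gate was applied to all conditions. Percent cells undergoing mitophagy was taken from the GFP/mCherry ratio; n = 3, two-way ANOVA with Sidak test.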

Experiment [17] relates to MEF. The experiment is described as follows: Induction of mitophagy in wild-type PINK1 harboring mouse immortalized MEF cells overexpressing HA-tagged Parkin assessed as increase in mitophagy at 5 uM incubated for 16 hrs by flow cytometry analysis. The experiment is classed as functional, cell-based. The essentials:
as §8

Experiment [18] deals with T1, Serine/threonine-protein kinase Pink1, mitochondrial (Tribolium castaneum) (UniProt D6WMX4).
T1 sequence (whole entry): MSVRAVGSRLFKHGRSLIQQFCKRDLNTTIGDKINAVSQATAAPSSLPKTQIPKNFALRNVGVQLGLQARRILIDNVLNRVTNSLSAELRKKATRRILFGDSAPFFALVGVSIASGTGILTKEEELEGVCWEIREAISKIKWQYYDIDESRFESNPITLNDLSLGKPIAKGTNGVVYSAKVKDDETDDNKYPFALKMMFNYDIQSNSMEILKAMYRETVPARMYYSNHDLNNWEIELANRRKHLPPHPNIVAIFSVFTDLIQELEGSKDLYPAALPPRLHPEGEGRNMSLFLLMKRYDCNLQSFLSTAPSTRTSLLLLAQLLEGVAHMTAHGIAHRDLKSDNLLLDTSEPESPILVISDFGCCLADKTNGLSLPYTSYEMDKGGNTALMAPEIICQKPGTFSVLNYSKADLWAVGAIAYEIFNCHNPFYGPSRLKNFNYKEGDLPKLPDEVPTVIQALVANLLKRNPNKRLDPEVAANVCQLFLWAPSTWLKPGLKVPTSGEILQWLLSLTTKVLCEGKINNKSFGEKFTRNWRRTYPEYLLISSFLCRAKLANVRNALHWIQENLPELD
The experiment is described as follows: Inhibition of recombinant Tribolium castaneum PINK1 using human ubiquitin as substrate assessed as substrate phosphorylation upto 100 uM.

Experiment [19] addresses T1, Serine/threonine-protein kinase Pink1, mitochondrial (Tribolium castaneum). The experiment is described as follows: Inhibition of recombinant Tribolium castaneum PINK1 using human Parkin as substrate assessed as substrate phosphorylation upto 100 uM.

Data on 17 compounds can be found in ChEMBL document CHEMBL5352504, “PINK1-Dependent Mitophagy Inhibits Elevated Ubiquitin Phosphorylation Caused by Mitochondrial Damage” (J Med Chem, 2023).

Each structure is given as a SMILES string. Activity calls are given as the source filed them. The rule behind the calls is not given here.

Chain of Serine/threonine-protein kinase PINK1, mitochondrial (Homo sapiens) (Q9BXM7 whole entry): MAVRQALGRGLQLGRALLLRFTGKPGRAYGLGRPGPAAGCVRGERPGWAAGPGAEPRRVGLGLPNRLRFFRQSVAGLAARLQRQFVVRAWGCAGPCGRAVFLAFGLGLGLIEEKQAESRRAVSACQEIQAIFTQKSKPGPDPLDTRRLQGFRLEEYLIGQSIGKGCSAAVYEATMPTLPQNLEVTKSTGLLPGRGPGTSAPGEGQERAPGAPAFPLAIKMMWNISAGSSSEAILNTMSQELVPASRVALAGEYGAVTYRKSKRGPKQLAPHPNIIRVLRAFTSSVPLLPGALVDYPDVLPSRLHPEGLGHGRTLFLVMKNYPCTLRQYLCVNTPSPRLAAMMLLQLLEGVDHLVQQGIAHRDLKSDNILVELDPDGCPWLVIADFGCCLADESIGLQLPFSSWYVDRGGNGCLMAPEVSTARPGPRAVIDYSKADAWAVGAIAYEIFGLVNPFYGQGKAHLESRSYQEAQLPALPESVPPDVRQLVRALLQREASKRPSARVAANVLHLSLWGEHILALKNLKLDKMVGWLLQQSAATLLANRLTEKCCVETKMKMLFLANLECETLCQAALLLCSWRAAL

Regarding `CNc1ncnc2c1ncn2[C@@H]1O[C@H](CO)[C@@H](O)[C@H]1O`, the outcome (in the experiment on HeLa [1]; in the experiment on HeLa [2]; in experiment [4]; in the experiment on HeLa [5]; in experiment [6]; in the experiment with HeLa [9]) was inactive. In addition, the outcome in experiment [3] (filed as activator) and in experiment [7] was Active. In addition, in the experiment with HeLa [8], the inhibition result was “inactive”.

Consider `CNc1ncnc2[nH]cnc12`, for which the result in experiment [3] was inactive.

On to `OC[C@H]1O[C@@H](n2cnc3c(NC4CCCC4)ncnc32)[C@H](O)[C@@H]1O`, for which the outcome in [3] (filed as activator) was Active. The outcome in experiment [4] was inactive.

Take `c1coc(CNc2ncnc3[nH]cnc23)c1`: the outcome in experiment [6] and in experiment [10] was inactive. Moreover, the result in [7] was Active. Also, the inhibition entry in the experiment on HeLa [11] was “inactive”.

As for `Oc1ccc(CCNc2ncnc3[nH]cnc23)cc1`, the result in [3] was inactive.

`c1nc(NC2CCCC2)c2nc[nH]c2n1`: the outcome in experiment [3] was inactive.

`CC(C)(C)CNc1ncnc2[nH]cnc12`: in [3], the outcome was inactive.

Take `N#CC(C#N)=NNc1cccc(Cl)c1`: the result (in [12]; with MEF [14]; in the experiment with HeLa [15]) was Active. Besides, the outcome with MEF [13] was inactive.

On to `CC(C)Nc1ncnc2[nH]cnc12`, for which, in [3], the result was inactive.

Regarding `O=C(Nc1ccc([N+](=O)[O-])cc1Cl)c1cc(Cl)ccc1O`, the result (in [12]; in the experiment with HeLa [15]) was Active.

Consider `c1ccc(CNc2ncnc3[nH]cnc23)cc1`, for which the result in experiment [3] was inactive.

With `OC[C@H]1O[C@@H](n2cnc3c(NCc4ccccc4)ncnc32)[C@H](O)[C@@H]1O`, the outcome (with HeLa [1]; in the experiment on HeLa [2]; in the experiment on MEF [16]; in experiment [4]; in the experiment with HeLa [5]; in experiment [6]) was inactive. Besides, the outcome (in [3] (filed as activator); with MEF [17]; in experiment [7]; in the experiment with HeLa [9]) was Active. Besides, the inhibition entry in [18] and in [19] was “inactive” throughout. For the same compound, the inhibition result with HeLa [8] was “Active”.

With `O=P(O)(O)OP(=O)(O)OP(=O)(O)OC[C@H]1O[C@@H](n2cnc3c(NCc4ccco4)ncnc32)[C@H](O)[C@@H]1O`, in experiment [10], the result was inactive. In the experiment on HeLa [11], the inhibition result was “inactive”.

Regarding `CC(C)Nc1ncnc2c1ncn2[C@@H]1O[C@H](CO)[C@@H](O)[C@H]1O`, the result in [3] (filed as activator) was Active. Further, the outcome in experiment [4] was inactive.

As to `O=P(O)(O)OP(=O)(O)OP(=O)(O)OC[C@H]1O[C@@H](n2cnc3c(NCc4ccccc4)ncnc32)[C@H](O)[C@@H]1O`, the inhibition result in experiment [18] and in [19] was “inactive” throughout.

Consider `OC[C@H]1O[C@@H](n2cnc3c(NCCc4ccc(O)cc4)ncnc32)[C@H](O)[C@@H]1O`, for which, in [3] (filed as activator), the result was Active. Moreover, the result in [4] was inactive.

As for `CC(C)(C)CNc1ncnc2c1ncn2[C@@H]1O[C@H](CO)[C@@H](O)[C@H]1O`, the result in experiment [3] and in [4] was inactive.
